Read-outs that look alike come from different tables or passages of the source.
Columns and labels:
[1] = test system: juvenile Fmr1 knockout mice; details: ref Armstrong et al., 2020; cited from earlier work
[2] = biological target: T1, m5-HT2C-VNV (Mus musculus, UniProt P34968, I157V/I161V); assay type: binding
T1 sequence (P34968 33-459 I157V/I161V): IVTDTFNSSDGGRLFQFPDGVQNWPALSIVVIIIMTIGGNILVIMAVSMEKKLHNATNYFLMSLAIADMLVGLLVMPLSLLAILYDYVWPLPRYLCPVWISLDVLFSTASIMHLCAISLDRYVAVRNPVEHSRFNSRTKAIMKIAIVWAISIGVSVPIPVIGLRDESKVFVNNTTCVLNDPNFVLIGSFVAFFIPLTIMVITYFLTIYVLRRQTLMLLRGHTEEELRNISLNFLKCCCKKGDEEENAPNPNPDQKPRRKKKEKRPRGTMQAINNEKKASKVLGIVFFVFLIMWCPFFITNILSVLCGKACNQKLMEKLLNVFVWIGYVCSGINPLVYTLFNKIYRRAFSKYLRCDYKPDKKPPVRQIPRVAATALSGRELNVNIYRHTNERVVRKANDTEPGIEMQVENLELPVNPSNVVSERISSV

[3] = biological target: T2, h5-HT2C-INI (Homo sapiens, UniProt P28335); assay type: binding; details: [3H]Mesulergine, one-site fit Ki
T2 sequence (P28335 33-458): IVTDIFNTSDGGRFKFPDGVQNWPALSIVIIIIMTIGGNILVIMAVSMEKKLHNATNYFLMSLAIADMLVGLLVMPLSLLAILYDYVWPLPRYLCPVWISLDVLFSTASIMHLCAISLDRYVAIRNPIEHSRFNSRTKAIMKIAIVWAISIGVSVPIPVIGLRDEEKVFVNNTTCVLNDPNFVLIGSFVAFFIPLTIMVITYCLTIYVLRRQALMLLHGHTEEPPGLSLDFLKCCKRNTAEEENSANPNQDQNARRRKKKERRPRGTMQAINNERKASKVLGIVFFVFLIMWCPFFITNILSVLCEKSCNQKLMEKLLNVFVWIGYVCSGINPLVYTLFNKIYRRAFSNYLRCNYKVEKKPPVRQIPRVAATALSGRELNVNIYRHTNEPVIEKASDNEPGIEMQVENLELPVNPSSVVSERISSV

[4] = biological target: T2, h5-HT2C-INI; experiment: 5-HT2CR-mediated phosphoinositide hydrolysis, h5-HT2C-INI in HEK293 cells; assay type: cell-based; details: for agonist efficacy: relative to 5-HT
[5] = test system: C57BL/6J mice; experiment: DOI-elicited head-twitch response; assay type: in vivo, mouse; details: for HTR (mean count): 10-minute session
Outline: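 C57BL/6J mice were acclimated to the testing room for ≥60 min. They then received s.c. vehicle (Milli-Q water) or test compound (1, 3 or 5.6 mg/kg), followed 10 min later by s.c. 5-HT2R agonist challenge (1.0 mg/kg). After a further 10 min, mice were placed in the open field for a 10-min session. Head twitches (rapid, discrete head jerks) were counted with a tally counter by an observer blind to treatment.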

[6] = biological target: T3, m5-HT2A (Mus musculus, UniProt P35363); experiment: 5-HT2AR-mediated phosphoinositide hydrolysis, m5-HT2A in HEK293 cells; assay type: cell-based
[7] = biological target: h5-HT2A (Homo sapiens, UniProt P28223); experiment: 5-HT2AR-mediated phosphoinositide hydrolysis, h5-HT2A in HEK293 cells; assay type: cell-based; details: relative to 5-HT
[8] = biological target: T3, m5-HT2A; experiment: Radioligand competition binding, [3H]Ketanserin, m5-HT2A in HEK293 membranes
[9] = biological target: T1, m5-HT2C-VNV; experiment: 5-HT2CR-mediated phosphoinositide hydrolysis, m5-HT2C-VNV in HEK293 cells; assay type: cell-based; details: for agonist efficacy: relative to 5-HT
[10] = test system: juvenile Fmr1 knockout mice; experiment: Audiogenic seizures; assay type: in vivo, mouse; details: for lethality: vehicle 60%; for seizure prevalence (TCS): vehicle 70%; for mean WRJ duration (± SD): vehicle 10 (±5)
[11] = test system: C57BL/6J mice; experiment: Locomotor activity in open field; assay type: in vivo, mouse
[12] = test system: C57BL/6J mice; experiment: Head-twitch response; assay type: in vivo, mouse; details: vehicle 2.6
[13] = steady-state clinical dosing of 10 mg twice daily in monkeys; ref FDA briefing document NDA22529; cited from earlier work
[14] = phosphoinositide hydrolysis, mean
[15] = phosphoinositide hydrolysis, mean (95% CI)
[16] = 30 mg/kg i.p., 30 min before test
[17] = lorcaserin 5.6 mg/kg with M100907 0.03 mg/kg pretreatment

T3 sequence (P35363 whole entry): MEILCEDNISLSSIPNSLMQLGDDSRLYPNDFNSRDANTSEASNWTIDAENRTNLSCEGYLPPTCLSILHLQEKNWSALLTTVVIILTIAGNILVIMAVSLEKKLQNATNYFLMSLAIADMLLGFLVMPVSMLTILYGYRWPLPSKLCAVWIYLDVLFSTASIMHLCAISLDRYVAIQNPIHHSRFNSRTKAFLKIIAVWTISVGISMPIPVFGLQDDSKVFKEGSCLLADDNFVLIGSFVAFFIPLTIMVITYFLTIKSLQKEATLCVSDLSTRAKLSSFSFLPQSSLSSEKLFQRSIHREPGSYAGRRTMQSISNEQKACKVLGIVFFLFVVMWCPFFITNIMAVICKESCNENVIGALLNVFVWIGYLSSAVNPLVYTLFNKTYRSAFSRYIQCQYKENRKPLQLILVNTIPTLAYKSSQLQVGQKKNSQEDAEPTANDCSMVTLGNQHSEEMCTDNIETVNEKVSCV
Chain of h5-HT2A (P28223 whole entry): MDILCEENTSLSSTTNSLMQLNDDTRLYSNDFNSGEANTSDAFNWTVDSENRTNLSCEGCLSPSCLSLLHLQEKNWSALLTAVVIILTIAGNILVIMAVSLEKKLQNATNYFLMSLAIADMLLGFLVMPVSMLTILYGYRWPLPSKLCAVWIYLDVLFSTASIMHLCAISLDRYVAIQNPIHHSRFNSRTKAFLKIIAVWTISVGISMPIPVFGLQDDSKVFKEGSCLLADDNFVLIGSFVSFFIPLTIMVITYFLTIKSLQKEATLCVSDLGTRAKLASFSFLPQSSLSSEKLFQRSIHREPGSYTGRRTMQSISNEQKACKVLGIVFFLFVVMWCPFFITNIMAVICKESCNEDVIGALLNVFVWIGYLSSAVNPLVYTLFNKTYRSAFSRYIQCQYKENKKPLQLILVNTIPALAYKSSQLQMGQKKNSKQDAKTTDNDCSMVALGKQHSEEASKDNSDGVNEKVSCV

CN(C)[C@H]1CCc2c(cccc2-c2ccccc2F)C1 [FPT, (S)-5-(2’-Fluorophenyl)-N,N-dimethyl-1,2,3,4-tetrahydronaphthalen-2-amine]
prevention of AGSs [1]: completely prevents AGSs

CN1C[C@@H](NS(=O)(=O)N(C)C)C[C@@H]2c3cccc4c3c(cn4C)C[C@H]21 [Mesulergine]
Ki [2]: 3.39 nM

COc1cc(CC(C)N)c(OC)cc1I (racemic) [DOI, (±)-2,5-dimethoxy-4-iodoamphetamine]
Ki ([3]; mean): 96 nM | pKi (95% CI) ([3]; mean (95% CI)): 7.02 (7.11 to 6.93) | EC50 [4, 14]: 4.1 nM | pEC50 (95% CI) [4, 15]: 8.39 (8.76 to 8.04) | agonist efficacy [4]: full agonists | HTR (mean count) ([5]; DOI 1 mg/kg s.c. alone): 37.6 | more HTRs than SB242084 plus lorcaserin ([5]; DOI 1 mg/kg vs SB242084 plus lorcaserin 3 mg/kg): 5 fold | EC50 [6, 14]: 1 nM | pEC50 (95% CI) [6, 15]: 9.00 (9.44 to 8.57) | agonist efficacy ([6]; relative to 5-HT): full efficacy m5-HT2AR agonist activity | agonist efficacy [7]: full efficacy h5-HT2AR agonist activity | Ki ([2]; [3H]Mesulergine, one-site fit Ki, mean): 65 nM | pKi (95% CI) ([2]; [3H]Mesulergine, one-site fit Ki, mean (95% CI)): 7.19 (7.28 to 7.10) | Ki ([8]; [3H]Ketanserin, one-site fit Ki, mean): 33 nM | pKi (95% CI) ([8]; [3H]Ketanserin, one-site fit Ki, mean (95% CI)): 7.48 (7.54 to 7.42) | pKi (95% CI) at the high-affinity site ([8]; two-site fit Ki model): 8.01 (8.70 to 7.64) | pKi (95% CI) at the low-affinity site ([8]; two-site fit Ki model): 7.02 (7.32 to 6.30) | EC50 [9, 14]: 8 nM | pEC50 (95% CI) [9, 15]: 8.10 (8.41 to 7.80) | agonist efficacy [9]: full agonists

COc1cccc([C@H](O)C2CCN(CCc3ccc(F)cc3)CC2)c1OC [M100907]
lethality ([10]; 0.03 mg/kg i.p. alone): 88% | seizure prevalence (TCS) ([10]; 0.03 mg/kg i.p. alone): 100%

Cc1cccc(C#Cc2ccccc2)n1 [MPEP, 2-methyl-6-(phenylethynyl)pyridine]
lethality [10, 16]: 12% | seizure prevalence (TCS) [10, 16]: 12% | mean latency (± SD) to first episode of WRJ ([10]; 30 mg/kg, vehicle 36 (±11)): 160 (±19) seconds

Cc1cc2c(cc1Cl)N(C(=O)Nc1ccc(Oc3cccnc3C)nc1)CC2 [SB242084]
effect on lorcaserin (3 mg/kg) reduced locomotor activity ([11]; SB242084 0.5 mg/kg and 1 mg/kg s.c.): overturned

C[C@H]1CNCCc2ccc(Cl)cc21 [Lorcaserin]
agonist efficacy [4]: full agonists | HTR (mean count) ([5]; lorcaserin 3 mg/kg plus DOI 1 mg/kg): 44.1 | HTR (mean count) ([5]; lorcaserin 5.6 mg/kg plus DOI 1 mg/kg): 44.9 | HTR (mean count) ([12]; 3 mg/kg s.c. alone): 4.1 | HTR (mean count) ([12]; lorcaserin 3 mg/kg with SB242084 0.5 mg/kg s.c.): 7 | HTR (mean count) ([12]; lorcaserin 3 mg/kg with SB242084 1 mg/kg s.c.): 6.3 | effect on locomotor activity ([11]; 3 mg/kg s.c. alone, relative to vehicle (P<0.0001)): significantly reduced locomotor activity | effect on locomotor activity ([11]; lorcaserin 3 mg/kg combined with SB242084 0.5 mg/kg, relative to vehicle (P=0.0003)): significantly enhanced locomotor activity | lethality ([10]; 1 mg/kg i.p.): 67% | seizure prevalence (TCS) ([10]; 1 mg/kg i.p.): 83% | lethality ([10]; 3 mg/kg i.p.): 28% | seizure prevalence (TCS) ([10]; 3 mg/kg i.p.): 56% | attenuation of AGS lethality ([10]; 3 mg/kg, relative to vehicle, not significant (P=0.06)): 32% | attenuation of AGS prevalence ([10]; 3 mg/kg, relative to vehicle, not significant (P=0.5)): 14% | mean WRJ duration (± SD) ([10]; 5.6 mg/kg alone): 19 (±12) seconds | lethality ([10]; 5.6 mg/kg i.p.): 78% | seizure prevalence (TCS) ([10]; 5.6 mg/kg i.p.): 94% | mean WRJ duration (± SD) ([10]; 5.6 mg/kg in combination with M100907 0.03 mg/kg): 20 (±14) seconds | mean TCS onset latency (± SD) ([10]; 5.6 mg/kg, vehicle 41 (±8)): 58 (±21) seconds | lethality ([10]; 10 mg/kg i.p.): 78% | seizure prevalence (TCS) ([10]; 10 mg/kg i.p.): 89% | effect on WRJ latency ([10]; 1, 3, 5.6, 10 mg/kg): did not affect WRJ latency | prevention of AGSs ([10]; 1-10 mg/kg i.p.): ineffective at preventing AGSs | lethality [10, 17]: 50% | seizure prevalence (TCS) [10, 17]: 90% | behaviours observed in treated animals ([10]; some animals that received lorcaserin): purposeless oral movements | EC50 ([6]; EC50, phosphoinositide hydrolysis, mean): 212 nM | Emax ([6]; HEK293): 84.6% | EC50 ([6]; pEC50 (95% CI), phosphoinositide hydrolysis, mean (95% CI)): 209 nM | brain concentrations [13]: ~ 1.7 μM | Ki [2]: 741 nM | Ki ([8]; Ki, [3H]Ketanserin, one-site fit Ki, mean): 4460 nM | EC50 [9]: 15.8 nM | agonist efficacy [9]: full agonists

O=C(c1ccc(F)cc1)C1CCN(CCn2c(=O)[nH]c3ccccc3c2=O)CC1 [Ketanserin]
Ki ([8]; pKi (95% CI), [3H]Ketanserin, one-site fit Ki, mean (95% CI)): 2.69 nM

From paper PMC8296307 (Epilepsy research, 2021)
